# The list is not random: actives were taken first. Their share in the collection is about 1.9%.
# PLC-beta3 inh: human PLC-beta3 inhibitors, primary screen, biochemical, fluorescence | 1-phosphatidylinositol 4,5-bisphosphate phosphodiesterase beta-3 (Homo sapiens), Q01970 | Purified PLC-beta3, fluorogenic substrate | inhibition, % at 12.2 µM | 370,000 tested, 0.18% active | AID 720704, 2013; in the data active = inhibition above about 11%;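 also: 0% = median of compound wells on plate and 100% = full blocker control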
# PLC-gamma1 inh: PLC-gamma1 enzyme inhibitors, primary screen, biochemical, fluorescence, purified enzyme; 370,000 tested, 0.84% active; inhibition, % at 12.2 µM; AID 720700, 2013; fluorogenic substrate; in the data active = inhibition above about 9.5%
# Target sequence (P19174 whole entry, looked up): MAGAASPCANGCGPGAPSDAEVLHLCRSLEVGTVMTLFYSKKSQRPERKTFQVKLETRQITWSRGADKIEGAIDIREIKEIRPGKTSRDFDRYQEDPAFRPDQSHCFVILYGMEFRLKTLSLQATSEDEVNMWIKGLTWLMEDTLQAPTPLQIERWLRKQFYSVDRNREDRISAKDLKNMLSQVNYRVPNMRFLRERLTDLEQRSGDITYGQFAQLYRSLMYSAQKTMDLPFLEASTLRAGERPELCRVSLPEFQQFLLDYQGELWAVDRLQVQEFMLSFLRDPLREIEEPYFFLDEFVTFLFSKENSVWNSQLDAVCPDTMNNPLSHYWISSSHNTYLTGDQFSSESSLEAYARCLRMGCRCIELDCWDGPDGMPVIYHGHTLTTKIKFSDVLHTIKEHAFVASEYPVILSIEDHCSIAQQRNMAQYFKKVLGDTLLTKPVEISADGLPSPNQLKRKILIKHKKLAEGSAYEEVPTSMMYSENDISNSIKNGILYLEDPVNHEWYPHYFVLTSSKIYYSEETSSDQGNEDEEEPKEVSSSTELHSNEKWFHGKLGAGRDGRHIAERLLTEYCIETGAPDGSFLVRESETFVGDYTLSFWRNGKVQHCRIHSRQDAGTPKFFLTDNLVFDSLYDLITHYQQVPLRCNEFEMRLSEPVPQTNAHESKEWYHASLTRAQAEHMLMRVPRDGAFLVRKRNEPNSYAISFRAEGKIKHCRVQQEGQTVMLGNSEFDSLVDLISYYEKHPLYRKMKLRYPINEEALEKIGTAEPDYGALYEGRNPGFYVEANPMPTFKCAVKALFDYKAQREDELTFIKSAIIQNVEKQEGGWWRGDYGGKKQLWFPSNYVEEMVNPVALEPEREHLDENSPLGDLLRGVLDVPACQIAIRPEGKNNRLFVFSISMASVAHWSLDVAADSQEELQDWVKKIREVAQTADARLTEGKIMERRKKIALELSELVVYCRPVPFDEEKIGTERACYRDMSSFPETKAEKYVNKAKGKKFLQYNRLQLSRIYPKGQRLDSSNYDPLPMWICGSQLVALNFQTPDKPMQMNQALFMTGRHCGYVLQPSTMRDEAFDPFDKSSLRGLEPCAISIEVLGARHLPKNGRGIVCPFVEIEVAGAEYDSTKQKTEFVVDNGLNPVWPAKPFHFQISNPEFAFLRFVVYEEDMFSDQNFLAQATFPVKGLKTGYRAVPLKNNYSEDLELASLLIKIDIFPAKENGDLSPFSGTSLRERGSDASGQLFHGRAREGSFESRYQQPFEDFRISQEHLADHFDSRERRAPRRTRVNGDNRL
# DAGLB inh: DAGLB lipase inhibitors, primary screen, biochemical, fluorescence, HTS. 340,000 tested, 0.059% active. inhibition, % at 5.17 µM. AID 504411, 2011. HEK293T DAGLB membrane lysate, EnzChek fluorogenic substrate. Diacylglycerol lipase-beta (Homo sapiens), Q8NCG7; in the data active = inhibition above about 34%;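 also: 0% = enzyme with vehicle and 100% = wells lacking enzyme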
# HGIII-sPLA2 inh: human group III sPLA2 inhibitors, primary screen, biochemical, QFRET, BODIPY PC-A2 liposome substrate | QFRET BODIPY PC-A2 liposome hydrolysis, fluorescence | inhibition, % at 12.2 µM | 370,000 tested, 0.56% active | AID 743126, 2013;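 active = inhibition above mean plus 3 SD of compounds lying within the high and low control bounds, cut at about 19% in these data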;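 also: 0% = median of test compound wells and 100% = no enzyme DMSO wells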
# TbMetRS inhib: T. brucei MetRS inhibitors, primary screen, biochemical, luminescence; methionyl-tRNA synthetase (Trypanosoma brucei brucei); purified T. brucei MetRS, ATP depletion, Kinase-Glo luminescence; inhibition, % at 11.9 µM; 360,000 tested, 0.4% active; AID 624268, 2012;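 active = inhibition above a per-plate cutoff of the control wells' mean inhibition plus 3 SD, cut at about 5.5% in these data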;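 also: 0% = DMSO wells median and 100% = median of wells with control inhibitor compound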
#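 technique = Kinase-Glo luminescence, ATP depletion format | system = purified MetRS (methionyl-tRNA synthetase) enzyme from Trypanosoma brucei | timing = 15 min preincubation, 2 h reaction, all 25 °C | evaluation = percent inhibition versus plate control medians | dosing = single dose, 11.9 µM final nominal, 0.9% final DMSO | also added = substrates ATP, L-methionine and bulk Escherichia coli tRNA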
# TbMetRS confirm: T. brucei MetRS inhibitors, confirmation, biochemical, luminescence; inhibition, % at 11.9 µM; T. brucei MetRS enzyme, luminescence (ATP depletion); shares compounds with TbMetRS inhib; 1,400 tested, 93% active; in the data active = inhibition above about 7%
# Jurkat cytotox: Jurkat T cell cytotoxicity, cytotoxicity control for T. brucei MetRS inhibitor project, luminescence, high throughput. Jurkat cells viability, ATP luminescence. shares compounds with TbMetRS inhib. inhibition, % at 8.3 µM. 1,400 tested, 12% active. AID 624413, 2012; in the data active = inhibition above about 15%;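 also: 0% = vehicle and 100% = reference inhibitor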
# Tb MetRS inh FP: T. brucei MetRS inhibitors, orthogonal assay for T. brucei MetRS inhibitor project, biochemical, fluorescence polarization | shares compounds with TbMetRS inhib | purified T. brucei MetRS | 1,400 tested, 44% active | AID 651607, 2012 | inhibition, % at 11.9 µM; in the data active = inhibition above about 17%;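 also: 0% = vehicle wells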
# Numbers without * were called inactive; · = no result given.
SMILES,PLC-beta3 inh,PLC-gamma1 inh,DAGLB inh,HGIII-sPLA2 inh,TbMetRS inhib,TbMetRS confirm,Jurkat cytotox,Tb MetRS inh FP
CCOC(=O)N1CCN(S(=O)(=O)c2ccc(C(=O)N(CCCN(C)C)c3nc4cc(OC)ccc4s3)cc2)CC1,2,5,0,-31,0,·,·,·
Cc1cc(C)c(C)c(S(=O)(=O)Nc2cccc(-n3cnnn3)c2)c1C,-4,0,0,-23,7.3*,17*,9,6
Cc1cc(Cl)ccc1OCCCC(=O)NCCc1nnc2ccccn12,-6,0,0,6,7.2*,14*,-4,5
Clc1ccc(OCCCCCN2CCCC2)c(Br)c1,5,2,2,-8,6.2*,13*,13,4
Cc1ccc(NC(=O)CN(C)C(=O)CCOc2cccc(C)c2)cc1,4,7,-4,10,6.0*,11*,3,3
COc1cccc(C2NC(=S)N(Cc3ccc(Br)cc3)C(C)=C2C(C)=O)c1 (stereo not given),0,2,·,0,·,·,·,·
CC(=O)N(C)C[C@@H]1OCc2ccccc2-c2c(n(C)c3ccccc23)C(=O)N([C@@H](C)CO)C[C@@H]1C,3,1,·,1,·,·,·,·
Clc1ccc(-n2c(Cc3cccs3)nnc2SC/C=C/c2ccccc2)cc1,-5,-1,·,-1,·,·,·,·
Cc1ccc(-n2c(SCC(=O)NN=Cc3c[nH]c4ccccc34)nnc2-c2ccccc2)cc1,-7,4,·,-3,·,·,·,·
O=C(/C(=N\Nc1ccc(Br)cc1)Sc1nnnn1-c1ccccc1)c1ccccc1,0,2,3,5,0,·,·,·
O=S(=O)(Nc1cc2nc3ccccc3nc2n1Cc1ccccc1)c1ccc(Cl)cc1,-37,-29,12,7,32*,96*,2,76*
COCC(=O)N1C[C@H](C)[C@H](OC)CN(C)C(=O)c2cc(NC(=O)Nc3cccc(F)c3)ccc2OC[C@@H]1C,4,1,·,1,34*,43*,-3,18*
Cc1ccc(N(C)C(=O)CCS(=O)(=O)c2ccc3c(c2)oc(=O)n3C)cc1,-2,-2,0,4,0,·,·,·
O=C(NC1CCCCC1)N1CCCC(c2nc3ccccc3[nH]2)C1 (stereo not given),-2,-1,0,1,9.2*,16*,-2,9
Cc1cc(NS(=O)(=O)c2ccc(Nc3nc(-c4ccc(O)cc4)cs3)cc2)no1,-9,1,6,-42,5.7*,11*,-1,0
CCCCn1c(N)c(N(CCOC)C(=O)C2CCN(S(=O)(=O)c3ccc(F)cc3)CC2)c(=O)[nH]c1=O,0,-4,1,-1,0,·,·,·
COc1ccccc1CCNC(=O)COc1cccc2c1OC(C)(C)C2,-7,3,-12,0,1,·,·,·
COc1ccc(NC(=O)CN(C)C(=O)c2ccc3c(c2)NC(=O)CS3)cc1,-4,5,-1,-5,7.9*,33*,-8,6
O=C(CCCSc1nc2ccccc2[nH]1)N1CCN(c2ccc([N+](=O)[O-])cc2)CC1,1,3,-2,11,9.2*,55*,1,14
Cc1ccc(NS(=O)(=O)c2c(C)[nH]c(C)c2C(=O)N2CCCCC2)c(Br)c1,-6,0,-1,-1,24*,39*,2,15
O=C(NC1CCCCC1)N1CCC(c2nc3ccc(Cl)cc3[nH]2)CC1,-1,0,-1,-5,7.8*,12*,12,6
O=C(NC1CCCC1)C(c1ccccc1F)N(C(=O)c1ccco1)C1CCCC1 (stereo not given),1,1,-2,4,1,·,·,·
CCOC(=O)CN1C(=O)[C@]2(OCCC=C[C@H]2C)c2ccccc21,5,2,·,4,·,·,·,·
COc1ccccc1CCn1cnc(-c2ccc(F)cc2F)c1CC(C)C,4,1,·,7,·,·,·,·
Oc1c(Cl)cc(Cl)cc1CNc1nc2ccccc2[nH]1,-10,-1,-3,-6,93*,108*,0,102*
SMILES,PLC-beta3 inh,PLC-gamma1 inh,DAGLB inh,HGIII-sPLA2 inh,TbMetRS inhib,TbMetRS confirm,Jurkat cytotox,Tb MetRS inh FP
Cc1ccc(NC(=O)Cn2c(=O)oc3ccccc32)cc1,-10,1,0,-3,0,·,·,·
COC(=O)C1CN(C2CC2)CCS(=O)(=O)N1Cc1cn(Cc2ccc(F)cc2)nn1 (stereo not given),0,3,·,5,·,·,·,·
CCCCCCCC(=O)N[C@H]1CC[C@@]23CCCN2C(=O)CCC[C@H]3[C@H]1C,4,5,·,0,·,·,·,·
COc1ccccc1CC(Cc1nc2ccccc2[nH]1)c1nc2ccccc2[nH]1 (stereo not given),-6,1,-1,-6,5.7*,11*,3,3
Clc1ccc(CN2C3=NCCN3c3ccccc32)cc1Cl,-1,-6,-1,-1,7.4*,12*,16*,1
COCCNc1ncnc2c1[nH]c1ccccc12,-18,-10,0,8,59*,77*,11,42*
COc1ccc(C(=O)N/N=C/c2sc3ccccc3c2O)cc1,·,·,-1,·,0,·,·,·
Nc1ncnc2nc(SCC(=O)Nc3cccc(C(F)(F)F)c3)[nH]c12,-8,-3,2,-12,33*,57*,-3,28*
CCOC(=O)c1ccc2c(c1)NCc1cccc(OC)c1O2,-163,-101,-2,-4,5.8*,11*,11,9
Cc1ccc(S(=O)(=O)N2CCCC2C(=O)N2CCc3ccccc3C2)cc1 (stereo not given),3,3,·,-1,·,·,·,·
CCCCN1CC(COCc2ccccc2)Oc2cccc(Oc3ccc(SC)c(C)c3)c2S1(=O)=O (stereo not given),1,0,·,5,·,·,·,·
Cc1nc(NCCC(C)C)c2nnn(Cc3ccccc3)c2n1,-8,2,0,7,7.3*,2,2,9

# Screening data as filed in PubChem.
